# Active and inactive are the calls of the source. The rule behind the calls is not given here.
# Key:
# [1] = tested on: Liver; test: Half life in human liver microsomes at 10 uM by LC-MS/MS analysis; assay type: ADME, microsome
# Method in brief: (§1)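 Compound at 10 μM final was preincubated 5 min at 37 °C with NADPH regenerating system in phosphate buffer, pH 7.4. Human or mouse liver microsomes (0.5 mg/mL protein) were added to start the reaction. Samples were taken at 0 (no microsomes) and 10–60 min and measured by LC-MS/MS against an internal standard. Half-life = 0.693/k, with k the slope of ln peak-area ratio versus time. Three experiments, each in duplicate.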
# [2] = Metabolic stability in human liver microsomes assessed as parent compound remaining at 10 uM after 60 mins by LC-MS analysis; assay type: ADME, microsome; conditions: read-out: Stability
# Method in brief: (§2)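 The 60 min samples of the microsomal incubation (10 μM compound, human or mouse liver microsomes at 0.5 mg/mL, NADPH regenerating system, 37 °C) were analysed by LC-MS. Detection used SIM mode with dual ESI/APCI ionization, calibrated to the retention times and masses of the parent and its O-demethylated metabolites. Peak intensities were measured.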
# [3] = Metabolic stability in mouse liver microsomes assessed as parent compound remaining at 10 uM after 60 mins by LC-MS analysis; assay type: ADME, microsome; conditions: read-out: Stability; method in brief: as §2
# [4] = Drug metabolism in human liver microsomes assessed as CYP450 mediated-O-demethylated 7-hydroxy-2-(4-hydroxyphenyl)-2H-pyrazolo[4,3-c]quinolin-3(5H)-one metabolite formation after 60 mins by LC-MS analysis; assay type: ADME; conditions: 1 h
# Method in brief: (§3)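 The 60-min samples from the human or mouse liver microsome incubations (10 µM compound, 0.5 mg/mL protein, NADPH regenerating system, 37 °C, pH 7.4) were run on LC-MS in SIM mode with dual ESI/APCI ionization. The method was calibrated to each component's retention time and mass, and the peak intensities of the parent and O-demethylated metabolites were measured.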
# [5] = Drug metabolism in mouse liver microsomes assessed as CYP450 mediated-O-demethylated 7-hydroxy-2-(4-hydroxyphenyl)-2H-pyrazolo[4,3-c]quinolin-3(5H)-one metabolite formation after 60 mins by LC-MS analysis; assay type: ADME; conditions: 1 h; method in brief: as §3
# [6] = Drug metabolism in human liver microsomes assessed as CYP450 mediated-O-demethylated 2-(4-hydroxyphenyl)-7-(trideuteriomethoxy)-5H-pyrazolo[4,3-c]quinolin-3-one metabolite formation after 60 mins by LC-MS analysis; assay type: ADME; conditions: 1 h; method in brief: as §3
# [7] = Drug metabolism in human liver microsomes assessed as CYP450 mediated-O-demethylated 7-hydroxy-2-(4-methoxyphenyl)-2H-pyrazolo[4,3-c]quinolin-3(5H)-one metabolite formation after 60 mins by LC-MS analysis; assay type: ADME; conditions: 1 h; method in brief: as §3
# [8] = Drug metabolism in mouse liver microsomes assessed as CYP450 mediated-O-demethylated 2-(4-hydroxyphenyl)-7-(trideuteriomethoxy)-5H-pyrazolo[4,3-c]quinolin-3-one metabolite formation after 60 mins by LC-MS analysis; assay type: ADME; conditions: 1 h; method in brief: as §3
# [9] = Drug metabolism in mouse liver microsomes assessed as CYP450 mediated-O-demethylated 7-hydroxy-2-(4-methoxyphenyl)-2H-pyrazolo[4,3-c]quinolin-3(5H)-one metabolite formation after 60 mins by LC-MS analysis; assay type: ADME; conditions: 1 h; method in brief: as §3
# [10] = tested on: HEK-293T; test: Cytotoxicity against HEK293T cells assessed as reduction in cell viability up to 400 uM after 48 hrs by CellTiter-Glo assay; assay type: cell-based; conditions: human
# Method in brief: (§4)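 HEK293T and HepG2 cells grown in high-glucose DMEM with non-essential amino acids, 10 mM HEPES, penicillin/streptomycin and 10% heat-inactivated FBS. Cells were harvested with trypsin and plated; compound was pin-transferred 3 h later. Incubation was 48 h, then CellTiter-Glo luminescence was read. Controls were DMSO (negative) and a cytotoxic aminoketone (positive). Quadruplicates, three independent runs, normalized to controls, nonlinear regression.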
# [11] = tested on: HepG2; test: Cytotoxicity against human HepG2 cells assessed as reduction in cell viability up to 400 uM after 48 hrs by CellTiter-Glo assay; assay type: cell-based; conditions: hepg2, 48 h; method in brief: as §4
# [12] = tested on: Mus musculus; test: Neurotoxicity in Swiss Webster mouse assessed as induction of motor impairment at 40 mg/kg administered via oral gavage measured after 10 to 60 mins by rotarod method; assay type: toxicity, organism-based; conditions: in vivo
# Method in brief: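 Female mice were given a single oral gavage dose of 40 mg/kg, either in 50% PBS/40% propylene glycol/10% DMSO or, for poorly soluble compounds, in 2% polyethylene glycol plus 2.5% hydroxymethyl cellulose. Rotarod performance was tested 10, 30 and 60 min after dosing, with diazepam 5 mg/kg as positive control.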
# [13] = Cmax in Wistar rat plasma at 10 mg/kg, ip administered as single dose measured at 5 to 720 mins post dose by HPLC-MS/MS analysis; assay type: ADME, organism-based; parameters: dose 10 mg/kg, route intraperitoneal
# Method in brief: (§5)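 Male Wistar rats (250-350 g) given a single 10 mg/kg i.p. dose of a 5 mg/ml suspension in 85% distilled water, 14% propylene glycol, 1% Tween 80. Three rats per time point (5, 20, 60, 180, 720 min). Blood and brain were collected after sacrifice. Drug was recovered by solid phase extraction and quantified by HPLC-MS/MS.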
# [14] = Tmax in Wistar rat plasma at 10 mg/kg, ip administered as single dose by HPLC-MS/MS analysis; assay type: ADME, organism-based
# Method in brief: (§6)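 Male Wistar rats (250–350 g) received a single i.p. dose of 10 mg/kg as a 5 mg/ml suspension in 85% water, 14% propylene glycol and 1% Tween 80. Three rats per time point were sacrificed at 5, 20, 60, 180 and 720 min for plasma and brain. Samples were cleaned up by solid-phase extraction and quantified by HPLC-MS/MS.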
# [15] = AUC (0 to 12 hrs) in Wistar rat plasma at 10 mg/kg, ip administered as single dose by HPLC-MS/MS analysis; assay type: ADME, organism-based; parameters: time < 12 hr, dose 10 mg/kg, route intraperitoneal
# [16] = Terminal elimination half-life in Wistar rat plasma at 10 mg/kg, ip administered as single dose by HPLC-MS/MS analysis; assay type: ADME, organism-based; conditions: read-out: beta t1/2 (converted); method in brief: as §6
# [17] = Cmax in Wistar rat brain at 10 mg/kg, ip administered as single dose measured at 5 to 720 mins post dose by HPLC-MS/MS analysis; assay type: ADME, organism-based; parameters: dose 10 mg/kg, route intraperitoneal; method in brief: as §5
# [18] = Tmax in Wistar rat brain at 10 mg/kg, ip administered as single dose by HPLC-MS/MS analysis; assay type: ADME, organism-based; method in brief: as §6
# [19] = tested on: Brain; test: AUC (0 to 12 hrs) in Wistar rat brain at 10 mg/kg, ip administered as single dose by HPLC-MS/MS analysis; assay type: ADME, organism-based; parameters: dose 10 mg/kg, time < 12 hr, route intraperitoneal; conditions: in vivo
# [20] = Terminal elimination half-life in Wistar rat brain at 10 mg/kg, ip administered as single dose by HPLC-MS/MS analysis; assay type: ADME, organism-based; conditions: read-out: beta t1/2 (converted); method in brief: as §6
# [21] = Ratio of brain AUC (0 to t) to plasma AUC (0 to t), Kp of the compound in Wistar rat at 10 mg/kg, ip administered as single dose by HPLC-MS/MS analysis; assay type: ADME, organism-based
# [22] = molecular target: Voltage-gated inwardly rectifying potassium channel KCNH2 (Homo sapiens, UniProt Q12809); test: Displacement of [3H]-dofetilide from human ERG expressed in HEK cell membranes at >10 uM after 60 to 90 mins by scintillation counting
# Sequence of Voltage-gated inwardly rectifying potassium channel KCNH2 (Q12809 whole entry): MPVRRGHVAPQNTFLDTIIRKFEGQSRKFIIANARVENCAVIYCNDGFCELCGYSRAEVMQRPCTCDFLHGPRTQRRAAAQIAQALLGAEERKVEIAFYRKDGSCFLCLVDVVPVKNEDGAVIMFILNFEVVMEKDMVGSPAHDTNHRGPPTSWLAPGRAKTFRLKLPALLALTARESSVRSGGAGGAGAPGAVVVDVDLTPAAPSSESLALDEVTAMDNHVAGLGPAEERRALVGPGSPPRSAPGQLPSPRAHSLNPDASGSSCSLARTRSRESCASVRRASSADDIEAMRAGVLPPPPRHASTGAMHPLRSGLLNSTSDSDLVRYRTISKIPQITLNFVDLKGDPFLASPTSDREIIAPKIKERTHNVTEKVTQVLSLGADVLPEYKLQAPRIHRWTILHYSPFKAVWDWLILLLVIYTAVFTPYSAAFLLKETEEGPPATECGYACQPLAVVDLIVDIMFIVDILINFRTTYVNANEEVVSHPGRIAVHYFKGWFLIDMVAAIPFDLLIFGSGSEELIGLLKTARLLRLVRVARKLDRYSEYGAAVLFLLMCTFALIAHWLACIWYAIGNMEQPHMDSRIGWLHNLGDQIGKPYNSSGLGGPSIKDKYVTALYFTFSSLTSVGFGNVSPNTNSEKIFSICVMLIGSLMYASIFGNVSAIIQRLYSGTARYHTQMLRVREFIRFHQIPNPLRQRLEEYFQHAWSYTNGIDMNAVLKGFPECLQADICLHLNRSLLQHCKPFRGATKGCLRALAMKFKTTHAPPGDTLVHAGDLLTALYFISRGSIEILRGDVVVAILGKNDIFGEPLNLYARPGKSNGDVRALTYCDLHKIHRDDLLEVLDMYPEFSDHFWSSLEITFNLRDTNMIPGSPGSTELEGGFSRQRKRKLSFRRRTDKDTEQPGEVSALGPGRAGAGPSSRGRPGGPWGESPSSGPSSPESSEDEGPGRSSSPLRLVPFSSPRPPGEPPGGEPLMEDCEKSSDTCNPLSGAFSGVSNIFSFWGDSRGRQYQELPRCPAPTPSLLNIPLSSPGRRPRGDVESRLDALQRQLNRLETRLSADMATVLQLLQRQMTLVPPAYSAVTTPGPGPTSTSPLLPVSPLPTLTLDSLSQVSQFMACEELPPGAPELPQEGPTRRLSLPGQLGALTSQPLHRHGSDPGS
# [23] = tested on: Brain; test: Fraction unbound in Wistar rat brain at 10 mg/kg, ip administered as single dose measured at 5 to 720 mins post dose by HPLC-MS/MS analysis; assay type: ADME, organism-based; conditions: in vivo
# Method in brief: (§7)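 Free fraction in rat plasma and brain tissue was measured in vitro by rapid equilibrium dialysis. Exposure came from male Wistar rats (250-350 g) given a single 10 mg/kg IP dose, as a 5 mg/ml suspension in 85% water, 14% propylene glycol and 1% Tween 80. Three rats per time point (5–720 min); brain analysed by HPLC-MS/MS after solid-phase extraction.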
# [24] = tested on: Brain; test: Unbound AUC in Wistar rat brain at 10 mg/kg, ip administered as single dose measured at 5 to 720 mins post dose by HPLC-MS/MS analysis; assay type: ADME, organism-based; conditions: in vivo; method in brief: as §7
# [25] = tested on: Liver; test: Half life in mouse liver microsomes at 10 uM by LC-MS/MS analysis; assay type: ADME, microsome; method in brief: as §1
# [26] = Aqueous solubility of the compound in DI water at pH 7 after 2 hrs by LC-MS analysis; assay type: physicochemical; conditions: buffer, pH 7, 2 h
# Method in brief: (§8)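 10 mg compound dissolved in 2 mL DMAC; 10 μL of this added to 2 mL DI water (pH 7, sonicated) or 2 mL 0.01 M aq HCl (pH 2), held 2 h at 37 °C. Filtered through 0.45 micron filter, then quantified by LC-MS in SIM mode against calibration curves of standards in DMAC (n = 5); n=3.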
# [27] = Solubility of the compound in 0.01M HCl at pH 2 after 2 hrs by LC-MS analysis; assay type: physicochemical; conditions: buffer, pH 2, 2 h; method in brief: as §8
# [28] = species on record: Rattus norvegicus; test: Displacement of [3H]-flunitrazepam from rat brain GABA-A receptor benzodiazepine site […] at 10 uM after 60 to 90 mins by scintillation counting; conditions: tested as the 2H-labelled form
# [29] = molecular target: Delta-type opioid receptor (Homo sapiens) (UniProt P41143); test: Displacement of [3H]-DADLE from human recombinant DOR expressed in HEK293 cells at 10 uM after 60 to 90 mins by scintillation counting; assay type: cell-based; conditions: tested as the 2H-labelled form
# Sequence of Delta-type opioid receptor (Homo sapiens) (P41143 whole entry): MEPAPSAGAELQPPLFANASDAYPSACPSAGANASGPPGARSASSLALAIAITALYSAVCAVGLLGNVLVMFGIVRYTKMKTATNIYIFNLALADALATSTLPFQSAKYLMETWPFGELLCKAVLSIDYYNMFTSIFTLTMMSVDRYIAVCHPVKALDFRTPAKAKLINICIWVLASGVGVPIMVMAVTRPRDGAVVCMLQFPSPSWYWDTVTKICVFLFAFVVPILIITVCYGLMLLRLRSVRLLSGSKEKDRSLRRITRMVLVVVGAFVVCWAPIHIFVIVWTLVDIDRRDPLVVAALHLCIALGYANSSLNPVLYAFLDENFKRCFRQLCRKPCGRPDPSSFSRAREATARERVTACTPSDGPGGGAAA
# Method in brief: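 Primary single-concentration radioligand displacement screen run by the NIMH Psychoactive Drug Screening Program across a 46-target panel that includes hERG. The read-out is percent inhibition of specific radioligand binding. Any compound displacing more than 50% of radioligand went on to secondary binding assays to determine Ki.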
SMILES,t1/2 [1] [h],"remaining at 1 h, 10 µM [2] [%]","remaining at 1 h, 10 µM [3] [%]",Activity [10],Activity [11],Activity [12],Cmax [13] [ng/mL],Tmax [14] [h],AUC(0-t) at 12 h [15] [ng·h/mL],half-life [16] [h],Cmax [17] [ng/g],Tmax [18] [h],AUC [19] [ng·h/g],half-life [20] [h],Kp [21],inhibition (INH) [22],further results
[2H]C([2H])([2H])Oc1ccc2c3nn(-c4ccc(OC)cc4)c(=O)c-3c[nH]c2c1,11.1,92,93.2,Non-Toxic,Non-Toxic,Non-Toxic,3740,1.67,25300,2.46,657,2.11,4125.92,2.6,0.16,Not Active,Drug metabolism [4]: Metabolite_Detected; Drug metabolism [5]: Metabolite_Detected; Drug metabolism [6]: Metabolite_Detected; Drug metabolism [7]: Metabolite_Detected; Drug metabolism [8]: Metabolite_Detected; Drug metabolism [9]: Metabolite_Detected
[2H]C([2H])([2H])Oc1ccc(-n2nc3c4ccc(OC([2H])([2H])[2H])cc4[nH]cc-3c2=O)cc1,,91.5,93.1,Non-Toxic,Non-Toxic,Non-Toxic,3410,0.55,16700,2.64,534,0.78,2747.67,3.52,0.17,Not Active,Fu [23]: 0.105; fAUC [24]: 288.78 ng·h/g
COc1ccc(-n2nc3c4cc(Cl)ccc4[nH]cc-3c2=O)cc1,2.3,72.5,69.2,,,Non-Toxic,,,,,,,,,,,t1/2 [25]: 1.9 h; solubility [26]: 6.4 µM; solubility [27]: 8.5 µM; inhibition [28]: Active; inhibition [29]: Active

# — ChEMBL document CHEMBL4033790, “Design and Synthesis of Novel Deuterated Ligands Functionally Selective for the γ-Aminobutyric Acid Type A Receptor (GABAAR) α6 Subtype with Improved Metabolic Stability and Enhanced Bioavailability” (J Med Chem, 2018)
